# Assay results: ChEMBL document CHEMBL1135589, “Refinement and evaluation of a pharmacophore model for flavone derivatives binding to the benzodiazepine site of the GABA(A) receptor” (J Med Chem, 2002)
# Biological target: GABA-A receptor; anion channel
# Experiment: Ability to inhibit [3H]-Ro- 15-1788 binding to Gamma-aminobutyric acid A receptor alpha in vitro in rat cortical membranes
# Type: cell membranes
# Outline: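 Cortex from male Wistar rats (150–200 g) homogenized in 30 mM Tris-HCl pH 7.4, washed, incubated 30 min at 37 °C to remove endogenous GABA, stored frozen. Nonspecific binding defined with 1 μM clonazepam. Filtration on GF/C, scintillation counting; IC50 from single-concentration inhibition formula.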
row,Structure (SMILES),Ki [nM]
1,Cc1ccc2oc(-c3cc(C(=O)O)cc([N+](=O)[O-])c3)cc(=O)c2c1,> 1700
2,COc1cccc(-c2cc(=O)c3cc(C)ccc3o2)c1,99
3,Cc1ccc(O)c(-c2cc(=O)c3cc(C)ccc3o2)c1,7.8
4,CCCCOc1cccc(-c2cc(=O)c3cc(C)ccc3o2)c1,710
5,Cc1ccc2oc(-c3cc(O)cc(C(=O)O)c3)cc(=O)c2c1,> 1600
6,Cc1ccc2oc(-c3ccccc3N)cc(=O)c2c1,700
7,Cc1ccc2oc(-c3ccc(N)cc3)cc(=O)c2c1,2600
8,Cc1ccc2oc(-c3cccc(N)c3)cc(=O)c2c1,1200
9,COC(=O)c1cc(O)cc(-c2cc(=O)c3cc(C)ccc3o2)c1,> 1600
10,Cc1ccc2oc(-c3ccc(C)c(C)c3)cc(=O)c2c1,> 1700
11,COc1cc(CO)cc(-c2cc(=O)c3cc(C)ccc3o2)c1,> 1600
12,CC(C)c1ccc2oc(-c3ccccc3)cc(=O)c2c1,720
13,Cc1cc(C)cc(-c2cc(=O)c3cc(C)ccc3o2)c1,> 1500
14,COc1ccc(Br)cc1-c1cc(=O)c2cc(C)ccc2o1,> 1500
15,COC(=O)c1cc(N)cc(-c2cc(=O)c3cc(C)ccc3o2)c1,> 1900
16,Cc1ccc2oc(-c3ccccc3O)cc(=O)c2c1,6.2
17,Cc1ccc2oc(-c3cc(C(=O)O)cc(C(=O)O)c3)cc(=O)c2c1,> 1600
18,COC(=O)c1cc(C(=O)OC)cc(-c2cc(=O)c3cc(C)ccc3o2)c1,> 1600
19,Cc1cccc2c(=O)cc(-c3ccccc3)oc12,> 1700
20,CCCc1ccc2oc(-c3ccccc3)cc(=O)c2c1,480

row,Structure (SMILES),Ki [nM]
1,Cc1ccc2oc(-c3cccc(C(=O)O)c3)cc(=O)c2c1,> 1700
2,COC(=O)c1cccc(-c2cc(=O)c3cc(C)ccc3o2)c1,220
3,CCc1ccc2oc(-c3ccccc3)cc(=O)c2c1,180
4,Cc1ccc2oc(-c3cccc(C(=O)OC(C)C)c3)cc(=O)c2c1,180
5,CCC(CC)COC(=O)c1cccc(-c2cc(=O)c3cc(C)ccc3o2)c1,610
6,COc1ccc(C)cc1-c1cc(=O)c2cc(C)ccc2o1,> 1500
7,Cc1ccc2oc(-c3cc(CO)cc(CO)c3)cc(=O)c2c1,> 1500
8,COc1cc(C(=O)O)cc(-c2cc(=O)c3cc(C)ccc3o2)c1,> 1600
9,Cc1ccc2oc(-c3cccc(C(F)(F)F)c3)cc(=O)c2c1,9.8
10,COc1ccccc1-c1cc(=O)c2cc(C)ccc2o1,820
11,Cc1ccc2oc(-c3cccc(Br)c3)cc(=O)c2c1,12
12,COC(=O)c1cc(OC)cc(-c2cc(=O)c3cc(C)ccc3o2)c1,3000
13,Cc1ccc2oc(-c3cc(Br)ccc3O)cc(=O)c2c1,0.9
14,Cc1ccc2oc(-c3cccc(O)c3)cc(=O)c2c1,390
15,CCOC(=O)c1cc(N)cc(-c2cc(=O)c3cc(C)ccc3o2)c1,3600
16,COC(=O)c1cc(CO)cc(-c2cc(=O)c3cc(C)ccc3o2)c1,> 1500
17,Cc1ccc2oc(-c3cccnc3)cc(=O)c2c1,130
18,COC(=O)c1cc(-c2cc(=O)c3cc(C)ccc3o2)cc([N+](=O)[O-])c1,> 2100
19,CCC(CC)COc1cccc(-c2cc(=O)c3cc(C)ccc3o2)c1,1000
20,Cc1ccc2oc(-c3ccccc3)cc(=O)c2c1 [6-METHYLFLAVONE],180
